Laboratory results: ChEMBL document CHEMBL1287651, “Synthesis and in vitro antibacterial activity of fluoroquinolone derivatives containing 3-(N'-alkoxycarbamimidoyl)-4-(alkoxyimino) pyrrolidines” (2010)
Values after ≈ are worked out from the molar mass of the structure shown.

Legend:
Assay type in all cases: functional
Enterococcus faecium [1] = experiment: Antibacterial activity against Enterococcus faecium 08-7 after 18 to 24 hrs by twofold serial dilution method
Method in brief: (§1)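 MIC determined by the standard twofold serial dilution method on agar media, screening against Gram-positive and Gram-negative strains. Levofloxacin and gemifloxacin were run alongside as reference drugs.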

Streptococcus pneumoniae [2] = experiment: Antibacterial activity against Streptococcus pneumoniae 08-2 after 18 to 24 hrs by twofold serial dilution method; method in brief: as §1
Enterococcus faecium [3] = experiment: Antibacterial activity against Enterococcus faecium 08-2 after 18 to 24 hrs by twofold serial dilution method; method in brief: as §1
[4] = tested on: Staphylococcus epidermidis; experiment: Antibacterial activity against methicillin-resistant Staphylococcus epidermidis 09-3 after 18 to 24 hrs by twofold serial dilution method
Method in brief: (§2)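 Standard twofold serial agar dilution method on agar media for MIC determination. Screened against representative Gram-positive and Gram-negative strains. Levofloxacin and GMFX served as control drugs.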

[5] = tested on: Staphylococcus epidermidis; experiment: Antibacterial activity against methicillin-sensitive Staphylococcus epidermidis 09-6 after 18 to 24 hrs by twofold serial dilution method; method in brief: as §2
[6] = tested on: Staphylococcus epidermidis; experiment: Antibacterial activity against methicillin-sensitive Staphylococcus epidermidis 09-3 after 18 to 24 hrs by twofold serial dilution method; method in brief: as §2
Pseudomonas aeruginosa [7] = experiment: Antibacterial activity against Pseudomonas aeruginosa 09-33 after 18 to 24 hrs by twofold serial dilution method; method in brief: as §1
Escherichia coli [8] = experiment: Antibacterial activity against Escherichia coli 08-21 after 18 to 24 hrs by twofold serial dilution method; method in brief: as §1
Pseudomonas aeruginosa [9] = experiment: Antibacterial activity against Pseudomonas aeruginosa 09-35 after 18 to 24 hrs by twofold serial dilution method; method in brief: as §1
[10] = tested on: Staphylococcus epidermidis; experiment: Antibacterial activity against methicillin-resistant Staphylococcus epidermidis 09-2 after 18 to 24 hrs by twofold serial dilution method; method in brief: as §2
Pseudomonas aeruginosa [11] = experiment: Antibacterial activity against Pseudomonas aeruginosa ATCC 27853 after 18 to 24 hrs by twofold serial dilution method; method in brief: as §1
Klebsiella pneumoniae [12] = experiment: Antibacterial activity against Klebsiella pneumoniae 09-23 after 18 to 24 hrs by twofold serial dilution method; method in brief: as §1
Klebsiella pneumoniae [13] = experiment: Antibacterial activity against Klebsiella pneumoniae 09-21 after 18 to 24 hrs by twofold serial dilution method; method in brief: as §1
Pseudomonas aeruginosa [14] = experiment: Antibacterial activity against Pseudomonas aeruginosa 09-32 after 18 to 24 hrs by twofold serial dilution method; method in brief: as §1
[15] = tested on: Staphylococcus epidermidis; experiment: Antibacterial activity against methicillin-resistant Staphylococcus epidermidis 09-4 after 18 to 24 hrs by twofold serial dilution method; method in brief: as §2
Staphylococcus aureus [16] = experiment: Antibacterial activity against methicillin-sensitive Staphylococcus aureus 08-2 after 18 to 24 hrs by twofold serial dilution method; method in brief: as §2
Streptococcus pneumoniae [17] = experiment: Antibacterial activity against Streptococcus pneumoniae 08-4 after 18 to 24 hrs by twofold serial dilution method; method in brief: as §1
Escherichia coli [18] = experiment: Antibacterial activity against Escherichia coli 08-22 after 18 to 24 hrs by twofold serial dilution method; method in brief: as §1
Enterococcus faecalis [19] = experiment: Antibacterial activity against Enterococcus faecalis 08-12 after 18 to 24 hrs by twofold serial dilution method; method in brief: as §1
Enterococcus faecalis [20] = experiment: Antibacterial activity against Enterococcus faecalis 08-10 after 18 to 24 hrs by twofold serial dilution method; method in brief: as §1
Pseudomonas aeruginosa [21] = experiment: Antibacterial activity against Pseudomonas aeruginosa 09-34 after 18 to 24 hrs by twofold serial dilution method; method in brief: as §1
Klebsiella pneumoniae [22] = experiment: Antibacterial activity against Klebsiella pneumoniae 09-22 after 18 to 24 hrs by twofold serial dilution method; method in brief: as §1
Staphylococcus aureus [23] = experiment: Antibacterial activity against Staphylococcus aureus ATCC […] after 18 to 24 hrs by twofold serial dilution method; method in brief: as §1
Staphylococcus aureus [24] = experiment: Antibacterial activity against methicillin-resistant Staphylococcus aureus 08-1 after 18 to 24 hrs by twofold serial dilution method; method in brief: as §2
Escherichia coli [25] = experiment: Antibacterial activity against Escherichia coli ATCC 25922 after 18 to 24 hrs by twofold serial dilution method; method in brief: as §1
Enterococcus faecium [26] = experiment: Ratio of compound MIC to gemifloxacin MIC for Enterococcus faecium 08-7
Klebsiella pneumoniae [27] = experiment: Ratio of compound MIC to levofloxacin MIC for Klebsiella pneumoniae 09-22
Klebsiella pneumoniae [28] = experiment: Ratio of compound MIC to gemifloxacin MIC for Klebsiella pneumoniae 09-22
Enterococcus faecium [29] = experiment: Ratio of compound MIC to levofloxacin MIC for Enterococcus faecium 08-7
Streptococcus pneumoniae [30] = experiment: Ratio of compound MIC to levofloxacin MIC for Streptococcus pneumoniae

Row | Structure (SMILES) | MIC (Enterococcus faecium [1]) [µg/mL] | MIC (Streptococcus pneumoniae [2]) [µg/mL] | MIC (Enterococcus faecium [3]) [µg/mL] | MIC [4] [µg/mL] | MIC [5] [µg/mL] | MIC [6] [µg/mL] | MIC (Pseudomonas aeruginosa [7]) [µg/mL] | MIC (Escherichia coli [8]) [µg/mL] | MIC (Pseudomonas aeruginosa [9]) [µg/mL] | MIC [10] [µg/mL] | MIC (Pseudomonas aeruginosa [11]) [µg/mL] | MIC (Klebsiella pneumoniae [12]) [µg/mL] | MIC (Klebsiella pneumoniae [13]) [µg/mL] | MIC (Pseudomonas aeruginosa [14]) [µg/mL] | MIC [15] [µg/mL] | MIC (Staphylococcus aureus [16]) [µg/mL] | MIC (Streptococcus pneumoniae [17]) [µg/mL] | MIC (Escherichia coli [18]) [µg/mL] | MIC (Enterococcus faecalis [19]) [µg/mL] | MIC (Enterococcus faecalis [20]) [µg/mL] | other results
1 | CCO/N=C(/N)C1CN(c2c(F)cc3c(=O)c(C(=O)O)cn(CCF)c3c2F)C/C1=N\OC (stereo unspecified) | > 128 | 8 (≈ 17 µM) | > 128 | 0.125 (≈ 0.266 µM) | 0.25 (≈ 0.533 µM) | 0.5 (≈ 1.07 µM) | > 128 | > 128 | > 128 | 0.25 (≈ 0.533 µM) | > 128 | > 128 | > 128 | > 128 | 0.25 (≈ 0.533 µM) | 0.25 (≈ 0.533 µM) | 1 (≈ 2.13 µM) | > 128 | > 128 | > 128 | MIC (Pseudomonas aeruginosa [21]): > 128 µg/mL; MIC (Klebsiella pneumoniae [22]): 2 µg/mL (≈ 4.26 µM); MIC (Staphylococcus aureus [23]): 0.25 µg/mL (≈ 0.533 µM); MIC (Staphylococcus aureus [24]): 0.25 µg/mL (≈ 0.533 µM); MIC (Escherichia coli [25]): > 128 µg/mL
2 | CCO/N=C1\CN(c2c(F)cc3c(=O)c(C(=O)O)cn(CCF)c3c2F)CC1/C(N)=N\OCC (stereo unspecified) | > 128 | 8 (≈ 16.5 µM) | > 128 | 4 (≈ 8.27 µM) | 8 (≈ 16.5 µM) | 4 (≈ 8.27 µM) | > 128 | > 128 | > 128 | 4 (≈ 8.27 µM) | 128 (≈ 265 µM) | > 128 | > 128 | > 128 | 4 (≈ 8.27 µM) | > 128 | 8 (≈ 16.5 µM) | > 128 | > 128 | > 128 | MIC (Pseudomonas aeruginosa [21]): > 128 µg/mL; MIC (Klebsiella pneumoniae [22]): > 128 µg/mL; MIC (Staphylococcus aureus [23]): 2 µg/mL (≈ 4.14 µM); MIC (Staphylococcus aureus [24]): 4 µg/mL (≈ 8.27 µM); MIC (Escherichia coli [25]): 128 µg/mL (≈ 265 µM)
3 | CCO/N=C(/N)C1CN(c2c(F)cc3c(=O)c(C(=O)O)cn4c3c2OC[C@@H]4C)C/C1=N\OC (stereo partly specified) | 0.06 (≈ 0.13 µM) | 8 (≈ 17.3 µM) | > 128 | 0.06 (≈ 0.13 µM) | 0.06 (≈ 0.13 µM) | 0.06 (≈ 0.13 µM) | > 128 | > 128 | 16 (≈ 34.7 µM) | 0.06 (≈ 0.13 µM) | 16 (≈ 34.7 µM) | > 128 | > 128 | 16 (≈ 34.7 µM) | 0.06 (≈ 0.13 µM) | 0.125 (≈ 0.271 µM) | 8 (≈ 17.3 µM) | > 128 | > 128 | 128 (≈ 277 µM) | Ratio (Enterococcus faecium [26]): 32; Ratio (Klebsiella pneumoniae [27]): 16; Ratio (Klebsiella pneumoniae [28]): 16; Ratio (Enterococcus faecium [29]): 32; MIC (Pseudomonas aeruginosa [21]): > 128 µg/mL; MIC (Klebsiella pneumoniae [22]): 0.5 µg/mL (≈ 1.08 µM); MIC (Staphylococcus aureus [23]): 0.125 µg/mL (≈ 0.271 µM); MIC (Staphylococcus aureus [24]): 0.06 µg/mL (≈ 0.13 µM); MIC (Escherichia coli [25]): 128 µg/mL (≈ 277 µM)
4 | CCO/N=C1\CN(c2c(F)cc3c(=O)c(C(=O)O)cn(CC)c3c2F)CC1/C(N)=N\OC (stereo unspecified) | > 128 | 0.25 (≈ 0.554 µM) | > 128 | 0.25 (≈ 0.554 µM) | 0.25 (≈ 0.554 µM) | 0.125 (≈ 0.277 µM) | > 128 | > 128 | > 128 | 8 (≈ 17.7 µM) | 128 (≈ 284 µM) | > 128 | > 128 | > 128 | 0.125 (≈ 0.277 µM) | 8 (≈ 17.7 µM) | 0.25 (≈ 0.554 µM) | > 128 | > 128 | > 128 | Ratio (Streptococcus pneumoniae [30]): 8; MIC (Pseudomonas aeruginosa [21]): > 128 µg/mL; MIC (Klebsiella pneumoniae [22]): 8 µg/mL (≈ 17.7 µM); MIC (Staphylococcus aureus [23]): 1 µg/mL (≈ 2.22 µM); MIC (Staphylococcus aureus [24]): 0.25 µg/mL (≈ 0.554 µM); MIC (Escherichia coli [25]): > 128 µg/mL
5 | CCO/N=C1\CN(c2nc3c(cc2F)c(=O)c(C(=O)O)cn3C2CC2)CC1/C(N)=N\O (stereo unspecified) | > 128 | 0.25 (≈ 0.578 µM) | > 128 | 0.25 (≈ 0.578 µM) | 0.25 (≈ 0.578 µM) | 0.25 (≈ 0.578 µM) | > 128 | > 128 | > 128 | 0.25 (≈ 0.578 µM) | > 128 | > 128 | > 128 | > 128 | 0.25 (≈ 0.578 µM) | 0.25 (≈ 0.578 µM) | 0.25 (≈ 0.578 µM) | > 128 | 0.25 (≈ 0.578 µM) | > 128 | Ratio (Streptococcus pneumoniae [30]): 8; MIC (Pseudomonas aeruginosa [21]): > 128 µg/mL; MIC (Klebsiella pneumoniae [22]): > 128 µg/mL; MIC (Staphylococcus aureus [23]): 0.25 µg/mL (≈ 0.578 µM); MIC (Staphylococcus aureus [24]): 0.25 µg/mL (≈ 0.578 µM); MIC (Escherichia coli [25]): > 128 µg/mL
6 | CCO/N=C1\CN(c2c(F)cc3c(=O)c(C(=O)O)cn(CCF)c3c2F)CC1/C(N)=N\OC (stereo unspecified) | > 128 | > 128 | > 128 | 0.25 (≈ 0.533 µM) | 0.25 (≈ 0.533 µM) | 0.25 (≈ 0.533 µM) | > 128 | > 128 | > 128 | > 128 | > 128 | > 128 | > 128 | > 128 | 0.125 (≈ 0.266 µM) | > 128 | > 128 | > 128 | > 128 | > 128 | MIC (Pseudomonas aeruginosa [21]): > 128 µg/mL; MIC (Klebsiella pneumoniae [22]): > 128 µg/mL; MIC (Staphylococcus aureus [23]): 2 µg/mL (≈ 4.26 µM); MIC (Staphylococcus aureus [24]): 4 µg/mL (≈ 8.52 µM); MIC (Escherichia coli [25]): > 128 µg/mL
7 | CO/N=C1\CN(c2nc3c(cc2F)c(=O)c(C(=O)O)cn3C2CC2)CC1CN (stereo unspecified) [GEMIFLOXACIN] | 2 (≈ 5.14 µM) | 8 (≈ 20.5 µM) | 16 (≈ 41.1 µM) | 0.06 (≈ 0.154 µM) | 0.25 (≈ 0.642 µM) | 0.125 (≈ 0.321 µM) | 2 (≈ 5.14 µM) | 16 (≈ 41.1 µM) | 0.5 (≈ 1.28 µM) | 0.125 (≈ 0.321 µM) | 2 (≈ 5.14 µM) | 8 (≈ 20.5 µM) | 16 (≈ 41.1 µM) | 0.5 (≈ 1.28 µM) | 0.06 (≈ 0.154 µM) | 0.125 (≈ 0.321 µM) | 0.25 (≈ 0.642 µM) | 2 (≈ 5.14 µM) | 16 (≈ 41.1 µM) | 16 (≈ 41.1 µM) | MIC (Pseudomonas aeruginosa [21]): 0.5 µg/mL (≈ 1.28 µM); MIC (Klebsiella pneumoniae [22]): 8 µg/mL (≈ 20.5 µM); MIC (Staphylococcus aureus [23]): 0.125 µg/mL (≈ 0.321 µM); MIC (Staphylococcus aureus [24]): 0.25 µg/mL (≈ 0.642 µM); MIC (Escherichia coli [25]): 4 µg/mL (≈ 10.3 µM)
